Experimental findings from ChEMBL document CHEMBL1144337, “Discovery and structure-activity relationships of 2-benzylpyrrolidine-substituted aryloxypropanols as calcium-sensing receptor antagonists” (Bioorg Med Chem Lett, 2005) are described below.

Bounds are passed on as bounds.

One experiment relates to HEK293. The experiment can be described thus: Inhibitory concentration for the inhibition of intracellular [Ca2+] release in HEK cells by using FLIPR technology. Type of experiment: functional, cell-based. Particulars: Homo sapiens. An outline of the steps:
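HEK cells over-expressing recombinant human calcium-sensing receptor. Intracellular Ca²⁺ release was stimulated with extracellular Ca²⁺, and inhibition by test compound was read by fluorescence on FLIPR. IC50 values are means of two experiments, with standard deviation reported.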

Experiment [1] addresses Voltage-gated inwardly rectifying potassium channel KCNH2 (Homo sapiens, UniProt Q12809). The experiment is described as follows: Inhibitory concentration against human Kv11.1 ERG potassium channel. An outline of the steps:
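Inhibition of hERG K+ current, measured by a patch-clamp assay, reported as an IC50.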

Sequence of Voltage-gated inwardly rectifying potassium channel KCNH2 (Q12809 whole entry): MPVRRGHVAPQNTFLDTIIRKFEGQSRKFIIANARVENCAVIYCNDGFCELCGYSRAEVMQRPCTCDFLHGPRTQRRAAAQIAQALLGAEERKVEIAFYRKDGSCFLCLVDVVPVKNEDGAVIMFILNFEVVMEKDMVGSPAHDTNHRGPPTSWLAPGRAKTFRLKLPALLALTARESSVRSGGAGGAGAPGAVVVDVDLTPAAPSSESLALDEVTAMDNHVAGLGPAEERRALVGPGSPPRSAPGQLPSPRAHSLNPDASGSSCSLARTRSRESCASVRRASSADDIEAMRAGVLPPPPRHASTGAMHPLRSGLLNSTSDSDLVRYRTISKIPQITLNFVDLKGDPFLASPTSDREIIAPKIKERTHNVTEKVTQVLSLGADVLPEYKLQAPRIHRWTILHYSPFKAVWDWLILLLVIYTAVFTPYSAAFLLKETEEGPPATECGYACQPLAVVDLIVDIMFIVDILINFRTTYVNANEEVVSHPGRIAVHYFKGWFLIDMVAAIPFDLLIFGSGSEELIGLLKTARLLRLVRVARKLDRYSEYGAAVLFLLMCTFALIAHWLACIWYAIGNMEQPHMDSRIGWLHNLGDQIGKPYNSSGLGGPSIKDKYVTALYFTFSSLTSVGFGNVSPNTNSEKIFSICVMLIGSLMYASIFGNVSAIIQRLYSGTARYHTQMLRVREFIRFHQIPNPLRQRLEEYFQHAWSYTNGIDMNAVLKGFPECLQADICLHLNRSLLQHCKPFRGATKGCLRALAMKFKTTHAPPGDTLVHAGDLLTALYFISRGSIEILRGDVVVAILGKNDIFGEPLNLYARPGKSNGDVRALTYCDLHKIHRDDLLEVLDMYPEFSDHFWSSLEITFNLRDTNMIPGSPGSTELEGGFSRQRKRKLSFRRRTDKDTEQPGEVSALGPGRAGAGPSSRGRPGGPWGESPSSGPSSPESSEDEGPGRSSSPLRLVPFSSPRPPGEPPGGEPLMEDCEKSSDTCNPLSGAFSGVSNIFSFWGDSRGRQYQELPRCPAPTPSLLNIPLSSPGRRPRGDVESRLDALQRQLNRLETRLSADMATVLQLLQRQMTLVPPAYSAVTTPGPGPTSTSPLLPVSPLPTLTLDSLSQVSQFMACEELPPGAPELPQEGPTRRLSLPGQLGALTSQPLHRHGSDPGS

Broadly, the IC50 is the concentration needed to halve the response being measured. Low readings indicate greater potency in that assay, high ones weaker potency in that assay. `N#Cc1c(Cl)cccc1OC[C@H](O)CN1CCC[C@H]1Cc1cccc(F)c1`: the concentration for half-maximal inhibition (IC50) with HEK293 was determined as 0.15 µM. In other words, the sub-micromolar range.
`N#Cc1c(Cl)cccc1OC[C@H](O)CN1CCCCC1Cc1ccccc1` (stereo not given in full): the concentration for half-maximal inhibition (IC50) in the experiment on HEK293 was above 30 µM.
On the same count and under the same terms, to `N#Cc1c(Cl)cccc1OC[C@H](O)CN1CCCC(Cc2ccccc2)C1` (stereo not given in full) belongs above 30 µM.
The molecule `COc1cccc(CC2CCN(C[C@@H](O)COc3cccc(Cl)c3C#N)CC2)c1` registered a half-maximal inhibitory concentration (IC50) with HEK293 of 0.64 µM. In other words, the sub-micromolar range.
For `N#Cc1c(Cl)cccc1OC[C@H](O)CN1CC[C@@H](O)[C@H]1Cc1ccccc1`, half-maximal inhibition with HEK293 (IC50) required 1.4 µM.
On the same count and under the same terms, then `N#Cc1c(Cl)cccc1OC[C@H](O)CN1CCC(Cc2cc(F)ccc2F)CC1`, with 2.1 µM.
In the case of `CC(C)(Cc1ccc2ccccc2c1)NC[C@@H](O)COc1cccc(Cl)c1C#N`, the IC50 came to 0.08 µM with HEK293 and 0.194 µM in experiment [1].
For the molecule `COc1cccc(C[C@@H]2CCCN2C[C@@H](O)COc2cccc(Cl)c2C#N)c1`, in the experiment on HEK293, the IC50 is 0.13 µM.
In turn, `N#Cc1c(Cl)cccc1OC[C@H](O)CN1CCCC1Cc1ccccc1` (stereo not given in full) showed an IC50 with HEK293 of 0.35 µM. This IC50 lies about 2.7-fold higher than the previous one.
`COc1ccc(CC2CCN(C[C@@H](O)COc3cccc(Cl)c3C#N)CC2)cc1` had an IC50 in the experiment with HEK293 above 30 µM.
As to `N#Cc1c(Cl)cccc1OC[C@H](O)CN1CCC[C@H]1Cc1ccccc1`, inhibition in the experiment on HEK293 was half-maximal at 0.12 µM (IC50). This counts as sub-micromolar.
On the same count and under the same terms, to `N#Cc1c(Cl)cccc1OC[C@H](O)CN1CCC(Cc2ccccc2)CC1` belongs 2.2 µM; to `N#Cc1c(Cl)cccc1OC[C@H](O)CN1CC[C@H](F)[C@H]1Cc1ccccc1`, 2.8 µM; to `N#Cc1c(Cl)cccc1OC[C@H](O)CN1CCC[C@H]1Cc1ccccc1O`, 0.1 µM.
On the same count and under the same terms, to `COc1cccc(C(O)[C@@H]2CCCN2C[C@@H](O)COc2cccc(Cl)c2C#N)c1` (stereo not given in full) belongs above 30 µM.
On to `N#Cc1c(Cl)cccc1OC[C@H](O)CN1CCC[C@H]1C(O)c1cccc(F)c1` (stereo not given in full), for which the half-inhibitory concentration (IC50) in the experiment on HEK293 was 2.3 µM. This lies in the single-digit micromolar range.
`N#Cc1c(Cl)cccc1OC[C@H](O)CN1CCC[C@H]1Cc1ccc(O)cc1` came in with a 50% inhibitory concentration (IC50) with HEK293 above 30 µM.
On to `CN(C)c1ccc(C[C@@H]2CCCN2C[C@@H](O)COc2cccc(Cl)c2C#N)cc1`, for which the 50% inhibitory concentration (IC50) in the experiment with HEK293 turned out to be 1.9 µM.
`N#Cc1c(Cl)cccc1OC[C@H](O)CN1CCC[C@@H]1Cc1ccccc1`: in the experiment on HEK293, the IC50 was above 30 µM.
`COc1ccccc1C[C@@H]1CCCN1C[C@@H](O)COc1cccc(Cl)c1C#N` displayed a concentration for half-maximal inhibition (IC50) in the experiment with HEK293 above 30 µM.
The molecule `N#Cc1c(Cl)cccc1OC[C@H](O)CN1CCC(Cc2ccccc2)C1` (stereo not given in full) came in with a half-maximal inhibitory concentration (IC50) in the experiment on HEK293 of 10 µM.
On the same count and under the same terms, to `N#Cc1c(Cl)cccc1OC[C@H](O)CN1CCC(F)(F)[C@H]1Cc1ccccc1` belongs above 30 µM; to `COc1ccc(C[C@@H]2CCCN2C[C@@H](O)COc2cccc(Cl)c2C#N)cc1OC`, 0.41 µM.
Same read-out and setting: then `COc1ccc(C[C@@H]2CCCN2C[C@@H](O)COc2cccc(Cl)c2C#N)cc1`, with 0.2 µM.
